From PMC9350903 (ACS chemical neuroscience, 2021)
Where “and” joins values, the source holds several entries; their conditions need not be identical. Equal entries are not always repeated.

Columns and labels:
[1] = oral administration; non-human primates; cited from earlier work
c-kit = conditions: cited from earlier work
CSF-1R [2] = target: T1, CSF-1R (Rattus norvegicus, UniProt Q00495); assay: [^3H]CPPC autoradiography in intrastriatal LPS rat brain tissues; type: binding; conditions: for inhibition of [^3H]CPPC binding: 10 μM competitor
T1 sequence (Q00495 20-978): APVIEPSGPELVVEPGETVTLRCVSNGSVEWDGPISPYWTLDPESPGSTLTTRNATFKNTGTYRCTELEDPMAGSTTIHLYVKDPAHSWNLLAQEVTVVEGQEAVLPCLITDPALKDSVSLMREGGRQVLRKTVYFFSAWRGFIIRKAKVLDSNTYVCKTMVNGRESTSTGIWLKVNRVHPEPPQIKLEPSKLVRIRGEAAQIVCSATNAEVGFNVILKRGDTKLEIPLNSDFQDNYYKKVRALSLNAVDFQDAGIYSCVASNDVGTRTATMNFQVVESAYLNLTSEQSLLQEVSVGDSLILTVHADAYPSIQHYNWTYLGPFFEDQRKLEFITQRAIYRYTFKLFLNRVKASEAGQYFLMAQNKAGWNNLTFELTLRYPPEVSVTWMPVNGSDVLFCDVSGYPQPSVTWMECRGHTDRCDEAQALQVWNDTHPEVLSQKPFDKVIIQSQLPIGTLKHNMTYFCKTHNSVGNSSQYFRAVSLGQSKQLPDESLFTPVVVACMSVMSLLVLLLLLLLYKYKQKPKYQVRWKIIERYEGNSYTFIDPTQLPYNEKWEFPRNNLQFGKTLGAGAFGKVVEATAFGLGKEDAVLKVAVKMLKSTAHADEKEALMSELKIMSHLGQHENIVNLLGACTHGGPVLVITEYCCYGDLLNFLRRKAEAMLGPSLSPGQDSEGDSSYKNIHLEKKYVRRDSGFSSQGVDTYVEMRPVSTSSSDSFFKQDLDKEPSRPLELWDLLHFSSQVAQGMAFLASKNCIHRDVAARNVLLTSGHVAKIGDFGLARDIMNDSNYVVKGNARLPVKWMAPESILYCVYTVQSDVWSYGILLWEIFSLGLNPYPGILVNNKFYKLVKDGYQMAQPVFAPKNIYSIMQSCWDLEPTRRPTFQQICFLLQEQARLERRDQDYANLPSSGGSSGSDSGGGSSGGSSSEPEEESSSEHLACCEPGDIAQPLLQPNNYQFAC

CSF-1R [3] = conditions: cited from earlier work
TrkA = conditions: cited from earlier work
[4] = target: α4β2 nicotinic acetylcholine receptor (Homo sapiens, UniProt P17787+P43681); assay: Eurofins DiscoverX SAFETYscan CNS safety panel
Axl = conditions: cited from earlier work
CSF-1R [5] = target: T2, CSF-1R (Mus musculus, UniProt P09581); assay: [^3H]CPPC autoradiography in i.p. LPS mouse spleen tissues; type: binding
T2 sequence (P09581 20-977): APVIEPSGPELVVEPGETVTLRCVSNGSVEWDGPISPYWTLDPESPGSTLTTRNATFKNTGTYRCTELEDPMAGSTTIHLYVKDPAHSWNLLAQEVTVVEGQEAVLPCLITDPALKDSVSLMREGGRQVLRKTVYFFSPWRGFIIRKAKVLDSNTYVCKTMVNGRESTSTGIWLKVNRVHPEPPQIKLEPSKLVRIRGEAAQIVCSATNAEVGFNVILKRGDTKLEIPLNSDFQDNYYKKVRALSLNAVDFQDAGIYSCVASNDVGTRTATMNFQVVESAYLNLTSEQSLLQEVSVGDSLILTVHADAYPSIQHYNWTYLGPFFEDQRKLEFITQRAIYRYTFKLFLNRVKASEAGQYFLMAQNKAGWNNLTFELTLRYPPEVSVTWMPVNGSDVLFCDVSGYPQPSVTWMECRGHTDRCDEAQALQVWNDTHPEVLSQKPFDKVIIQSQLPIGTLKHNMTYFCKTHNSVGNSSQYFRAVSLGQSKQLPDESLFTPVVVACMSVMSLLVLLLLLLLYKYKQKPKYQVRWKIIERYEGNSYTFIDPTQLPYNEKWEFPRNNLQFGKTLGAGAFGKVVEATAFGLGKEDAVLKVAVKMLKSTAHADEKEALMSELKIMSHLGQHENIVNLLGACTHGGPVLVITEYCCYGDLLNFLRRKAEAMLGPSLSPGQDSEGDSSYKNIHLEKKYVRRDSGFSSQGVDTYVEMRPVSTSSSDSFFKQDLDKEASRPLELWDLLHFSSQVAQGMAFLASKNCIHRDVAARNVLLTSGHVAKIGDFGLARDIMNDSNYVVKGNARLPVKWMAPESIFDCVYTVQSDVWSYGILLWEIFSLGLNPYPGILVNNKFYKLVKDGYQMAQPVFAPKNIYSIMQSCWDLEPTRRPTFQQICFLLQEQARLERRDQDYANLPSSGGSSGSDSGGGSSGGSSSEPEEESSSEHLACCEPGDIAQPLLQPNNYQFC

Flt-3 = conditions: cited from earlier work
[6] = target: NAV 1.5 sodium-gated channel (Homo sapiens, UniProt Q14524); assay: Eurofins DiscoverX SAFETYscan CNS safety panel
CSF-1R [7] = conditions: [^11C]CPPC autoradiography in AD tissues; cited from earlier work
[8] = target: T3, serotonin 5-HT3A receptor (Homo sapiens, UniProt P46098); assay: Eurofins DiscoverX SAFETYscan CNS safety panel
T3 sequence (P46098 24-478): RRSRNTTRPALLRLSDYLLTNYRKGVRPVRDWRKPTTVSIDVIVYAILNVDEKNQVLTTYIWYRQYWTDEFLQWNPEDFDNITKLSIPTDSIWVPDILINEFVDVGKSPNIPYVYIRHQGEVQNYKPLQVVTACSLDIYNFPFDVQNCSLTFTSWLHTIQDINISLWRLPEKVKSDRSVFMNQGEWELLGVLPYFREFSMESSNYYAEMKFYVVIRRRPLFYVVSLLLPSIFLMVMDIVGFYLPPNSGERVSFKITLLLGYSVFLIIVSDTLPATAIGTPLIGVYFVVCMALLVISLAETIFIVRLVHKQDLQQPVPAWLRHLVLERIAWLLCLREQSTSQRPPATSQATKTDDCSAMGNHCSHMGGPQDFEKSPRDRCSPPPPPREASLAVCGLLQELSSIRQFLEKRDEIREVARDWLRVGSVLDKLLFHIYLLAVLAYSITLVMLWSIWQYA

[9] = target: vascular endothelial growth factor receptor 2 (Homo sapiens, UniProt P35968); assay: Eurofins DiscoverX SAFETYscan CNS safety panel
403 known kinases = assay: scanMAX KINOMEscan profile; type: binding; conditions: 10 μM unlabeled CPPC; number of kinases hit of number tested
Method in brief: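 Outsourced scanMAX KINOMEscan competition-binding profile of 403 kinases. Unlabeled test compound was tested at 10 μM, and kinases with off-target binding were identified.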

IRKβ = conditions: cited from earlier work
insulin receptor = insulin receptor (Homo sapiens, UniProt P06213); assay: Eurofins DiscoverX SAFETYscan CNS safety panel
[10] = target: Tyrosine protein kinase LCK (Homo sapiens, UniProt P06239); assay: Eurofins DiscoverX SAFETYscan CNS safety panel
Kit = conditions: cited from earlier work
TSPO [11] = target: TSPO (Rattus norvegicus, UniProt P16257); assay: [^3H]PBR28 autoradiography in intrastriatal LPS rat brain tissues; type: binding
TSPO [12] = assay: No-Wash Assay with [^3H]PBR28 in LPS-treated spleen and LPS injected brains; type: binding; conditions: LPS-treated spleen, 7-day and 30-day post LPS injected brains
TSPO [13] = target: T4, TSPO (Mus musculus, UniProt P50637); assay: [^3H]PBR28 autoradiography in i.p. LPS mouse spleen tissues; type: binding
Method in brief: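 C57bl/6 male mice, 10 weeks old, received LPS 1 mg/kg i.p. in saline for 3 or 4 consecutive days and were killed on day 5 or 6. Spleens were slow-frozen on dry ice and sectioned. Sections were incubated with ascending concentrations of tritiated TSPO radioligand in 100% FBS for 2 h at room temperature, then washed. […] Bmax and Kd came from non-linear regression of phosphor-screen ROI data.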

TSPO [14] = target: T4, TSPO; assay: [^3H]PBR28 autoradiography in GBM mouse model brain tissue; type: binding
Method in brief: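 Mice received an intrastriatal injection of 2.5e6 […] cells and were killed 19 days later. Fresh-frozen brain sections were incubated with 3 nM tritiated TSPO radioligand (total binding) and read by phosphor-screen autoradiography. Adjacent sections were immunostained for IBA-1. Tumour was located by anti-luciferase staining.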

CSF-1R [15] = target: T2, CSF-1R; assay: [^3H]CPPC autoradiography in GBM mouse model brain tissue; type: binding; conditions: mouse GBM brain sections; 18 nM [^3H]CPPC; defined using unlabeled 10 μM CPPC
Method in brief: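 Male-unspecified mice received a unilateral intrastriatal injection of 2.5e6 […] cells. Tumour-bearing mice were selected by MRI on day 10 and killed 9 days later. Brains were fresh-frozen and cut at 10 μm. Sections were incubated with tritiated test compound in 100% FBS for 2 h at room temperature. Non-specific binding used 10 μM unlabeled compound. Sections were washed in 0.5% BSA at 4 °C, then water at 4 °C, exposed to a phosphor screen for 5 days and analysed by ROI.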

[16] = Storage stability of [^3H]CPPC; type: physicochemical; conditions: stored at −20 °C in ethanol; over the first 6 months
Method in brief: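 Tritiated test compound (80 Ci/mmol; 1 mCi/mL stock) was stored in ethanol at −20 °C. Decomposition was measured at 2, 4 and 6 months.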

CSF-1R [17] = assay: No-Wash Assay with [^3H]CPPC in LPS-treated spleen and LPS injected brains; type: binding; conditions: LPS-treated spleen, 7-day and 30-day post LPS injected brains
[18] = ipsilateral hemisphere of 30-day LPS rat brain, [^3H]CPPC 3 nM
[19] = rats sacrificed 30-days post-surgery
[20] = [^3H]PBR28 saturation in i.p. LPS mouse spleen
[21] = [^3H]CPPC saturation in i.p. LPS mouse spleen
[22] = 7-day post-LPS injection rat brain, [^3H]CPPC 3.5 nM, mean ± sd

Chain of Tyrosine protein kinase LCK (P06239 whole entry): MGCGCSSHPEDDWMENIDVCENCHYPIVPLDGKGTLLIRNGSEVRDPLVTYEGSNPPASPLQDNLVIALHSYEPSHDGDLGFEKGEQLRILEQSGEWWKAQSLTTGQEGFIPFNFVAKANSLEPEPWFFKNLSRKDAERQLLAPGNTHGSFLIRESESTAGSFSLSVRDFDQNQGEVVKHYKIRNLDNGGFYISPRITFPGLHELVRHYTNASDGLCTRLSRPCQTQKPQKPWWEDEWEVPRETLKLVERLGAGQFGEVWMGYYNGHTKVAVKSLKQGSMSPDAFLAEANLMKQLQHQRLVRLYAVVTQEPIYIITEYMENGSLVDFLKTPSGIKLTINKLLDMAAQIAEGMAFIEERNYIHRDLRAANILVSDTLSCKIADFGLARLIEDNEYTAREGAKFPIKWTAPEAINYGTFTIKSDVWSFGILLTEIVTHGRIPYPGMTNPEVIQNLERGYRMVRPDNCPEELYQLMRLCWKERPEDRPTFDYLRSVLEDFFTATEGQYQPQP
Chain of α4β2 nicotinic acetylcholine receptor (P43681 29-627 limits assumed): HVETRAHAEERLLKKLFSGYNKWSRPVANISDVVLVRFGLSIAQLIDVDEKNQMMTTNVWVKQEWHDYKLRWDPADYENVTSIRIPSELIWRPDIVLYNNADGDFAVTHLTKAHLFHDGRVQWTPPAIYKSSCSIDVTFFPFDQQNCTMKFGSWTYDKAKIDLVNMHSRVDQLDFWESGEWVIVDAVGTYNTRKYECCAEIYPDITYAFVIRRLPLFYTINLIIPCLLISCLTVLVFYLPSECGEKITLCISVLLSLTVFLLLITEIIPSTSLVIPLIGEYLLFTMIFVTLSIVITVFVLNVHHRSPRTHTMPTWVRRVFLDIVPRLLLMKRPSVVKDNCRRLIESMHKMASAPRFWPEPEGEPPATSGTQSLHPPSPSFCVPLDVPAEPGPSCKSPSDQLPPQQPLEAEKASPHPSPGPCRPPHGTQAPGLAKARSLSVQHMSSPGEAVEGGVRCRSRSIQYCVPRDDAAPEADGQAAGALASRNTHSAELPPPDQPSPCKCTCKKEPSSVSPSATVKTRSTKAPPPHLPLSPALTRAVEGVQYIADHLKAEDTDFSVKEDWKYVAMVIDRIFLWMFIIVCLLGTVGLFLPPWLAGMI
Chain of α4β2 nicotinic acetylcholine receptor (P17787 26-502): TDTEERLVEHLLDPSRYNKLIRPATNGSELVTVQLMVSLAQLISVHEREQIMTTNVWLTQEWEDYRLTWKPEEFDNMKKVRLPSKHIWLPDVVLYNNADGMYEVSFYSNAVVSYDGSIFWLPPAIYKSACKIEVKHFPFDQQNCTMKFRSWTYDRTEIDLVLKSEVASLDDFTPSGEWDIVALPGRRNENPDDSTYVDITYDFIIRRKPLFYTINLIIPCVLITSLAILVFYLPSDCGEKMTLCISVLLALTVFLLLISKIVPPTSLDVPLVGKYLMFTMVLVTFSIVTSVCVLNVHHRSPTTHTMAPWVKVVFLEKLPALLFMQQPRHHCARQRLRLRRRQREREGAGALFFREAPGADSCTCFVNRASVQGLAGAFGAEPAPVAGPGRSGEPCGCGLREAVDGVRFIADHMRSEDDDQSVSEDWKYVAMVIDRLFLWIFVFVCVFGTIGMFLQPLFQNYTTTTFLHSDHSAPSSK
Chain of NAV 1.5 sodium-gated channel (Q14524 whole entry): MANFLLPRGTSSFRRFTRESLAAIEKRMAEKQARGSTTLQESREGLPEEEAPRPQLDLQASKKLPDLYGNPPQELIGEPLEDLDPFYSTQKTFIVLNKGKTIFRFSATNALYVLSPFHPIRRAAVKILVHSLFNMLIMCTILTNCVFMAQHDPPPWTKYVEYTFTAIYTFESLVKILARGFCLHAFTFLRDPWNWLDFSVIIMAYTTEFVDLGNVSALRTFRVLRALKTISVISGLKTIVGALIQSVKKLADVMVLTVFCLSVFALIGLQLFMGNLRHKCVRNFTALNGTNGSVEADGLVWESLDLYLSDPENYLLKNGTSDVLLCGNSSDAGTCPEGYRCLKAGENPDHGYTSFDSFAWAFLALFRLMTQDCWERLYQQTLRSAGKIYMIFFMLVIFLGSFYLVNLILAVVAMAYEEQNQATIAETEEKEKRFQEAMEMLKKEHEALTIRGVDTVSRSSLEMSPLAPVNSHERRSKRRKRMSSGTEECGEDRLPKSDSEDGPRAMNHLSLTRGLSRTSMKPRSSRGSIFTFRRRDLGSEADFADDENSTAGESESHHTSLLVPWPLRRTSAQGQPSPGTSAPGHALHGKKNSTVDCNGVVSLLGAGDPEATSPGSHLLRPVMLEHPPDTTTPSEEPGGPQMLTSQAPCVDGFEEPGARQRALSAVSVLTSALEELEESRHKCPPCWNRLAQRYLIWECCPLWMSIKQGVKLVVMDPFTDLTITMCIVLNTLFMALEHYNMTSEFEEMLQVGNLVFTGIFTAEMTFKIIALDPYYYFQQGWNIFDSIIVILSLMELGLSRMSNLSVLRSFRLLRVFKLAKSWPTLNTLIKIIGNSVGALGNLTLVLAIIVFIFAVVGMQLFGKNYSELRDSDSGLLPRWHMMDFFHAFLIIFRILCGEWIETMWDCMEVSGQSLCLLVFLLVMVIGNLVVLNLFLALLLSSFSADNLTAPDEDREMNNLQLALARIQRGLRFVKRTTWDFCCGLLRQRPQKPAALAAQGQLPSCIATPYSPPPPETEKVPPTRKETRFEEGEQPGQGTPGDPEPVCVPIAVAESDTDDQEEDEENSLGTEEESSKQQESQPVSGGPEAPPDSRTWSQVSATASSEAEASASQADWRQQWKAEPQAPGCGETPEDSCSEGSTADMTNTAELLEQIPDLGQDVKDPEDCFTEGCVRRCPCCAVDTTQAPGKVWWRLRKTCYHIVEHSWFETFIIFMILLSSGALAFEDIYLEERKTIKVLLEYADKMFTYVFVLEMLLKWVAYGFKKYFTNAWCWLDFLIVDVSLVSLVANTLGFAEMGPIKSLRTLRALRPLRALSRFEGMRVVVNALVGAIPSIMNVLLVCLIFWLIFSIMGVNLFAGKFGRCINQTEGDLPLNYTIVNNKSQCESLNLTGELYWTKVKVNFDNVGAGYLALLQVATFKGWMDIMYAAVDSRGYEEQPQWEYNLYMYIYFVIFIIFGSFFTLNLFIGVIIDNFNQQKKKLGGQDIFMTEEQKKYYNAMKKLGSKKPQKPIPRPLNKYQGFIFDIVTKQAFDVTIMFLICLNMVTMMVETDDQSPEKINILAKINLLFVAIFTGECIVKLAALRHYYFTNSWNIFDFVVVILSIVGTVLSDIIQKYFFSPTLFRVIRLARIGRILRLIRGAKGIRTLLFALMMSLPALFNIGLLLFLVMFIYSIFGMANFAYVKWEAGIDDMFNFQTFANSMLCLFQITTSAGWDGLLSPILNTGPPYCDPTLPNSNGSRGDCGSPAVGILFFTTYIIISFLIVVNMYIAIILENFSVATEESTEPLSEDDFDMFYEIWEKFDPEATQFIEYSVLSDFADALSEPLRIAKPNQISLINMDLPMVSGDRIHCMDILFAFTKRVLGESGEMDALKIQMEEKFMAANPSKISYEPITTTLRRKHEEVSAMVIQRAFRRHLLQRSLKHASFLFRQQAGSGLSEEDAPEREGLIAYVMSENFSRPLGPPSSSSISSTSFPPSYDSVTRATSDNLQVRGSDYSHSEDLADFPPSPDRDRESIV
Chain of insulin receptor (P06213 28-1382): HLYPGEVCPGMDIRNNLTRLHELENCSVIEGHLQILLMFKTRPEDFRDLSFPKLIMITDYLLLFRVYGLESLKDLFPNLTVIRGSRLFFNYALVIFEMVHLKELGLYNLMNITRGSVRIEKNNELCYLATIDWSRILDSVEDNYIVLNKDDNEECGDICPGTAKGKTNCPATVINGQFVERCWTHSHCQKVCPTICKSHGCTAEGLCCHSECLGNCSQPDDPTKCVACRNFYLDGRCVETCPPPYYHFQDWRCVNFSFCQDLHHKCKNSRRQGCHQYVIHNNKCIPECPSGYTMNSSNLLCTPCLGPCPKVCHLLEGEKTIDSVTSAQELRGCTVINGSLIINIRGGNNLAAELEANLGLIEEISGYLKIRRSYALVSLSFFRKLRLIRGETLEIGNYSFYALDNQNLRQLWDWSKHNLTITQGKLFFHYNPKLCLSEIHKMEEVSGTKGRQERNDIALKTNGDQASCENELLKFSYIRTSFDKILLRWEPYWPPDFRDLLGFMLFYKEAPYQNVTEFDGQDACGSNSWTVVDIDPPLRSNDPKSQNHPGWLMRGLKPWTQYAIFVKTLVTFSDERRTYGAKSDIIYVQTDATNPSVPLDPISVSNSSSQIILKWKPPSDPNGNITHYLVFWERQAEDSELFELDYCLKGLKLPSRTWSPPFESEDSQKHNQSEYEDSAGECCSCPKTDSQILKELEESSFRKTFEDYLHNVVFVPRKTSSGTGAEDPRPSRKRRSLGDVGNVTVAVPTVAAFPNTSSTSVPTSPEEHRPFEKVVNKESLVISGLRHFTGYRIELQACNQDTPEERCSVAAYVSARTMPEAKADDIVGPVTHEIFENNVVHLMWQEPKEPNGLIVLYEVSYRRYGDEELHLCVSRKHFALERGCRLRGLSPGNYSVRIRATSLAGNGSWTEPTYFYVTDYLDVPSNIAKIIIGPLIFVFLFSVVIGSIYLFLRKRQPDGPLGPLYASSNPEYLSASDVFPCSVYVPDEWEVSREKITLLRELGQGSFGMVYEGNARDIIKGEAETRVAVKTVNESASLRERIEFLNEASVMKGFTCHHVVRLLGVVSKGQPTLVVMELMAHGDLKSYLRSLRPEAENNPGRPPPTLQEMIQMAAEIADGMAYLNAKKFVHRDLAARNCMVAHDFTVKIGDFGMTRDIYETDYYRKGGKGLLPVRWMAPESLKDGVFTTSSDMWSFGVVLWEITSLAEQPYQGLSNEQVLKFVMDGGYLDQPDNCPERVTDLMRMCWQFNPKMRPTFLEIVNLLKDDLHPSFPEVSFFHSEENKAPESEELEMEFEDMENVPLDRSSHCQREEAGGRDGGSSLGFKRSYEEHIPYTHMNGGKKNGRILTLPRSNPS

FC(F)(F)c1ccc(CNc2ccc(Cc3c[nH]c4ncc(Cl)cc34)cn2)cn1 [PLX3397, 5-((5-chloro-1H-pyrrolo[2,3-b]pyridin-3-yl)methyl)-N-((6-(trifluoromethyl)pyridin-3-yl)methyl)pyridin-2-amine]
presence in cerebrospinal fluid [1]: observed in cerebrospinal fluid, albeit at low concentrations | affinity for c-kit (c-kit): 20 nM | inhibition of [^3H]CPPC binding (CSF-1R [2]; [18]): 15% | affinity for CSF-1R (CSF-1R [3]): 10 nM

CN1CCN(c2ccc(NC(=O)c3ccc(C#N)o3)c(N3CCCCC3)c2)CC1 [CPPC, 5-cyano-N-(4-(4-methylpiperazin-1-yl)-2-(piperidin-1-yl)phenyl)furan-2-carboxamide]
concentration of off-target binding (TrkA): less than 0.1 μM | IC50 [4]: 4880 nM | concentration of off-target binding (Axl): less than 0.1 μM | IC50 (CSF-1R [5]): 9.4 nM | hillslope (nH) (CSF-1R [5]; CPPC concentration curve vs [^3H]CPPC in i.p. LPS spleen): 0.46 | inhibition of [^3H]CPPC binding (CSF-1R [5]; i.p. LPS mouse spleen (n = 6), 10 μM competitor, [^3H]CPPC 3 nM): 85% and > 80% | concentration of off-target binding (Flt-3): less than 0.1 μM | IC50 [6]: 6510 nM | ratio of total baseline binding to the inhibited condition (CSF-1R [7]): 1.7–2.7 | IC50 [8]: 5860 nM | IC50 [9]: 74 nM | kinase targets with off-target binding (403 known kinases): 204 of 403 | concentration of off-target binding (IRKβ): less than 0.1 μM | IC50 (insulin receptor): 70 nM | displacement of [^3H]CPPC binding (CSF-1R [2]; 10 μM unlabeled CPPC, LPS rodent brain tissue): up to 50% | % inhibition of [^3H]CPPC binding (signal-to-noise) (CSF-1R [2]; 7-day post-LPS rat brain, 10 μM unlabeled CPPC, [^3H]CPPC 3.5 nM): 49.9 ± 2.9% | inhibition of [^3H]CPPC binding (CSF-1R [2]; [18]): 60% | IC50 [10]: 22 nM | concentration of off-target binding (Kit): less than 0.1 μM

COc1ccccc1CN(C(C)=O)c1cnccc1Oc1ccccc1 [[^3H]PBR28]
Bmax (TSPO [11]; [^3H]PBR28 saturation, ipsilateral hemisphere of 30-day LPS rat brain): 620.7 fmol/mg | [^3H]PBR28 specific binding, contralateral hemisphere (TSPO [11]; rats sacrificed 7-days post-surgery): 29.0 ± 3.1 nCi/mg | [^3H]PBR28 specific binding, ipsilateral hemisphere (TSPO [11]; rats sacrificed 7-days post-surgery, mean ± sd): 83.5 ± 48.9 nCi/mg | [^3H]PBR28 specific binding, contralateral hemisphere (TSPO [11]; [19]): 14.0 ± 2.36 nCi/mg | [^3H]PBR28 specific binding, ipsilateral hemisphere (TSPO [11]; [19]): 36.2 ± 4.07 nCi/mg | specific binding under No-Wash Assay conditions (TSPO [12]): > 60% | Bmax (TSPO [13]; [20]): 14771 fmol/mg tissue | Kd (TSPO [13]; [20]): 2.4 nM | specific binding (TSPO [13]; defined using unlabeled 10 μM FEPPA, i.p. LPS mouse spleen): 99 ± 0.03% | [^3H]PBR28 binding density (TSPO [14]; areas of decreased immunostaining for inflammatory cells): 620 MDC/mm^2 | relative target density ([^3H]PBR28 specific signal) (TSPO [14]; region of the tumor and immediately proximal areas): 250500 MDC/mm^2

[3H]C([3H])([3H])N1CCN(c2ccc(NC(=O)c3ccc(C#N)o3)c(N3CCCCC3)c2)CC1 [[^3H]CPPC, [^3H] 5-cyano-N-(4-(4-methylpiperazin-1-yl)-2-(piperidin-1-yl)phenyl)furan-2-carboxamide]
specific signal of [^3H]CPPC (CSF-1R [15]): ~ 60% | Bmax (CSF-1R [5]; [21]): 1339 fmol/mg tissue | baseline radioligand binding of [^3H]CPPC (CSF-1R [5]; i.p. LPS mouse spleen, [^3H]CPPC 3 nM): 100 nCi/mg | rate of decomposition [16]: less than 3% | specific binding under No-Wash Assay conditions (CSF-1R [17]): lack of specific binding | [^3H]CPPC binding, contralateral hemisphere (CSF-1R [2]; [22]): 17.9 ± 1.1 nCi/mg | [^3H]CPPC binding, ipsilateral hemisphere (CSF-1R [2]; [22]): 18.9 ± 1.7 nCi/mg | saturability of [^3H]CPPC binding (CSF-1R [2]; 30-day LPS rat brain sections, radioligand concentration up to 40 nM): failed to saturate | total binding of [^3H]CPPC (CSF-1R [2]; [18]): 15 nCi/mg

CN1CCN(c2ccc(NC(=O)c3ccc(C#N)o3)c(N3CCCCC3)c2)CC1 [[^3H]CPPC, [^3H] 5-cyano-N-(4-(4-methylpiperazin-1-yl)-2-(piperidin-1-yl)phenyl)furan-2-carboxamide]
Kd (CSF-1R [5]; [21]): 4.3 nM
